According to ChEMBL document CHEMBL1130162, “Structure-activity relationships of cysteine-lacking pentapeptide derivatives that inhibit ras farnesyltransferase” (J Med Chem, 1997):

target: Protein farnesyltransferase (Rattus norvegicus, UniProt Q02293+Q04631); assay: Inhibitory concentration against rat brain farnesyltransferase
Method in brief: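 Rat brain FTase (40-fold purified), pH 7.4, in 30 mM potassium phosphate, 5 mM phosphate plus 50 mM Hepes, or 50 mM Hepes. Buffer also held 7 mM DTT, 1.2 mM MgCl2 and protease inhibitors. Final substrates were 0.12 μM [1-3H]FPP and 0.1 μM biotinyl-aminoheptanoyl-TKCVIM, with inhibitor varied from DMSO stock. Reaction ran 30 min at 37 °C, was stopped with streptavidin beads, and was counted by scintillation proximity. Generally n = 2.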

Row | Structure (SMILES) | IC50 [nM]
1 | CCNC(=O)[C@H](C)NC(=O)[C@@H](Cc1c[nH]c2ccccc12)NC(=O)[C@@H](COCc1ccccc1)NC(=O)[C@@H](Cc1ccc(OCc2ccccc2)cc1)NC(=O)[C@@H](Cc1c[nH]cn1)NC(=O)OCc1ccccc1 | 170
2 | C[C@H](NC(=O)C(Cc1ccccc1)NC(=O)[C@@H](COCc1ccccc1)NC(=O)[C@@H](Cc1ccc(OCc2ccccc2)cc1)NC(=O)[C@@H](Cc1cnc[nH]1)NC(=O)OCc1ccccc1)C(N)=O (stereo partly specified) | 2500
3 | C[C@H](NC(=O)[C@@H](Cc1c[nH]c2ccccc12)NC(=O)[C@@H](COCc1ccccc1)NC(=O)[C@@H](Cc1ccc(OCc2ccccc2)cc1)NC(=O)[C@H](N)Cc1cnc[nH]1)C(N)=O | 4500
4 | C[C@H](NC(=O)[C@@H](Cc1c[nH]c2ccccc12)NC(=O)[C@@H](COCc1ccccc1)NC(=O)C(CCCCN)NC(=O)[C@@H](Cc1cnc[nH]1)NC(=O)OCc1ccccc1)C(N)=O (stereo partly specified) | 1900
5 | C[C@H](NC(=O)[C@@H](Cc1c[nH]c2ccccc12)NC(=O)[C@@H](COCc1ccccc1)NC(=O)C(CC1CCCCC1)NC(=O)[C@@H](Cc1cnc[nH]1)NC(=O)OCc1ccccc1)C(N)=O (stereo partly specified) | 66
6 | C[C@H](NC(=O)[C@@H](Cc1c[nH]c2ccccc12)NC(=O)[C@@H](CSCc1ccccc1)NC(=O)[C@@H](Cc1ccc(OCc2ccccc2)cc1)NC(=O)[C@@H](Cc1cnc[nH]1)NC(=O)OCc1ccccc1)C(N)=O | 15
7 | C[C@H](NC(=O)[C@@H](Cc1c[nH]c2ccccc12)NC(=O)[C@@H](CCC(=O)O)NC(=O)[C@@H](Cc1ccc(OCc2ccccc2)cc1)NC(=O)[C@@H](Cc1c[nH]cn1)NC(=O)OCc1ccccc1)C(N)=O | 200
8 | C[C@H](NC(=O)[C@@H](Cc1c[nH]c2ccccc12)NC(=O)[C@@H](COCc1ccccc1)NC(=O)[C@@H](Cc1ccc(OCc2ccccc2)cc1)NC(=O)[C@@H](Cc1cnc[nH]1)NC(=O)OCC1c2ccccc2-c2ccccc21)C(N)=O | 1600
9 | C[C@@H](NC(=O)[C@H](Cc1c[nH]c2ccccc12)NC(=O)[C@H](COCc1ccccc1)NC(=O)[C@@H](Cc1ccccc1)NC(=O)[C@H](Cc1cnc[nH]1)NC(=O)OCc1ccccc1)C(N)=O (stereo in doubt) | 79
10 | C[C@H](NC(=O)[C@@H](Cc1c[nH]c2ccccc12)NC(=O)C(Cc1ccccc1)NC(=O)[C@@H](Cc1ccc(OCc2ccccc2)cc1)NC(=O)[C@@H](Cc1c[nH]cn1)NC(=O)OCc1ccccc1)C(N)=O (stereo partly specified) | 130
11 | C[C@H](NC(=O)[C@@H](Cc1c[nH]c2ccccc12)NC(=O)[C@@H](COCc1ccccc1)NC(=O)[C@H](CS)NC(=O)[C@@H](Cc1c[nH]cn1)NC(=O)OCc1ccccc1)C(N)=O | 4900
12 | C[C@H](NC(=O)[C@@H](Cc1c[nH]c2ccccc12)NC(=O)[C@@H](COCc1ccccc1)NC(=O)[C@@H](CCc1ccccc1)NC(=O)[C@@H](Cc1c[nH]cn1)NC(=O)OCc1ccccc1)C(N)=O | 18
13 | C[C@H](NC(=O)[C@@H](Cc1c[nH]c2ccccc12)NC(=O)[C@@H](CS)NC(=O)[C@@H](Cc1ccc(OCc2ccccc2)cc1)NC(=O)[C@@H](Cc1cnc[nH]1)NC(=O)OCc1ccccc1)C(N)=O | 4
14 | C[C@H](NC(=O)[C@@H](Cc1c[nH]c2ccccc12)NC(=O)[C@H](COCc1ccccc1)NC(=O)[C@@H](Cc1ccc(OCc2ccccc2)cc1)NC(=O)[C@@H](Cc1cnc[nH]1)NC(=O)OCc1ccccc1)C(N)=O | 13000
15 | C[C@H](NC(=O)[C@@H](Cc1c[nH]c2ccccc12)NC(=O)[C@@H](COCc1ccccc1)NC(=O)C(CCC(=O)O)NC(=O)[C@@H](Cc1c[nH]cn1)NC(=O)OCc1ccccc1)C(N)=O (stereo partly specified) | 18
16 | C[C@H](NC(=O)[C@@H](Cc1c[nH]c2ccccc12)NC(=O)[C@@H](CO)NC(=O)[C@@H](Cc1ccc(OCc2ccccc2)cc1)NC(=O)[C@@H](Cc1cnc[nH]1)NC(=O)OCc1ccccc1)C(N)=O | 1800

Now from value to compound:

Row | IC50 [nM] | Structure (SMILES)
17 | 15 | C[C@H](NC(=O)[C@@H](Cc1c[nH]c2ccccc12)NC(=O)[C@H](NC(=O)[C@@H](Cc1ccc(OCc2ccccc2)cc1)NC(=O)[C@@H](Cc1cnc[nH]1)NC(=O)OCc1ccccc1)[C@@H](C)OCc1ccccc1)C(N)=O
18 | 3800 | C[C@H](NC(=O)[C@@H](Cc1c[nH]c2ccccc12)NC(=O)[C@@H](COCc1ccccc1)NC(=O)[C@@H](Cc1ccc(OCc2ccccc2)cc1)NC(=O)[C@@H](Cc1c[nH]cn1)NC(=O)OC1CCCCC1)C(N)=O
19 | > 20000 | CC(NC(=O)OCc1ccccc1)C(=O)N[C@H](Cc1ccc(OCc2ccccc2)cc1)C(=O)N[C@H](COCc1ccccc1)C(=O)N[C@H](Cc1c[nH]c2ccccc12)C(=O)N[C@@H](C)C(N)=O (stereo partly specified)
20 | 54 | C[C@H](NC(=O)[C@@H](Cc1c[nH]c2ccccc12)NC(=O)[C@@H](COCc1ccccc1)NC(=O)C(CCC(N)=O)NC(=O)[C@@H](Cc1cnc[nH]1)NC(=O)OCc1ccccc1)C(N)=O (stereo partly specified)
21 | 82 | C[C@H](NC(=O)[C@@H](Cc1c[nH]c2ccccc12)NC(=O)[C@@H](COCc1ccccc1)NC(=O)[C@@H](Cc1ccc(OCc2ccccc2)cc1)NC(=O)C(Cc1c[nH]cn1)NC(=O)OCc1ccccc1)C(N)=O (stereo partly specified)
22 | 8.5 | CC(NC(=O)[C@@H](Cc1c[nH]c2ccccc12)NC(=O)[C@@H](COCc1ccccc1)NC(=O)[C@@H](Cc1ccc(OCc2ccccc2)cc1)NC(=O)[C@@H](Cc1c[nH]cn1)NC(=O)OCc1ccccc1)C(N)=O (stereo partly specified)
23 | > 20000 | C[C@H](NC(=O)[C@@H](Cc1c[nH]c2ccccc12)NC(=O)[C@@H](COCc1ccccc1)NC(=O)[C@@H](Cc1ccc(OCc2ccccc2)cc1)NC(=O)[C@@H](Cc1c[nH]cn1)NC(=O)[C@@H]1CCC(=O)N1)C(N)=O
24 | 9 | C[C@@H](NC(=O)[C@H](Cc1c[nH]c2ccccc12)NC(=O)[C@H](COCc1ccccc1)NC(=O)[C@H](Cc1ccccc1)NC(=O)[C@H](Cc1c[nH]cn1)NC(=O)OCc1ccccc1)C(N)=O (single isomer, unassigned)
25 | 10000 | CC(=O)N[C@H](Cc1cnc[nH]1)C(=O)N[C@H](Cc1ccc(OCc2ccccc2)cc1)C(=O)N[C@H](COCc1ccccc1)C(=O)N[C@H](Cc1c[nH]c2ccccc12)C(=O)N[C@@H](C)C(N)=O
26 | 38 | C[C@H](NC(=O)[C@@H](Cc1c[nH]c2ccccc12)NC(=O)[C@@H](COCc1ccccc1)NC(=O)[C@H](CC(=O)O)NC(=O)[C@@H](Cc1c[nH]cn1)NC(=O)OCc1ccccc1)C(N)=O
27 | 1000 | C[C@H](NC(=O)[C@@H](Cc1c[nH]c2ccccc12)NC(=O)[C@@H](COCc1ccccc1)NC(=O)[C@H](C)NC(=O)[C@@H](Cc1c[nH]cn1)NC(=O)OCc1ccccc1)C(N)=O
28 | > 20000 | C[C@H](NC(=O)[C@@H](Cc1c[nH]c2ccccc12)NC(=O)[C@@H](COCc1ccccc1)NC(=O)[C@@H](Cc1ccc(OCc2ccccc2)cc1)NC(=O)C(Cc1ccccc1)NC(=O)OCc1ccccc1)C(N)=O (stereo partly specified)
29 | 170 | C[C@@H](NC(=O)[C@H](Cc1c[nH]c2ccccc12)NC(=O)[C@H](COCc1ccccc1)NC(=O)[C@@H](Cc1ccc(O)cc1)NC(=O)[C@H](Cc1cnc[nH]1)NC(=O)OCc1ccccc1)C(N)=O (stereo in doubt)
30 | 8700 | C[C@H](NC(=O)[C@H](Cc1c[nH]c2ccccc12)NC(=O)[C@@H](COCc1ccccc1)NC(=O)[C@@H](Cc1ccc(OCc2ccccc2)cc1)NC(=O)[C@@H](Cc1cnc[nH]1)NC(=O)OCc1ccccc1)C(N)=O
31 | 170 | C[C@H](NC(=O)[C@@H](Cc1c[nH]c2ccccc12)NC(=O)[C@@H](COCc1ccccc1)NC(=O)[C@@H](Cc1ccc(OCc2ccccc2)cc1)NC(=O)C(CS)NC(=O)OCc1ccccc1)C(N)=O (stereo partly specified)
